Reference: ChEMBL document CHEMBL1177711, “Novel quinolizidinyl derivatives as antiarrhythmic agents: 2. Further investigation” (J Med Chem, 2010)
Each block holds one compound with its values, some of them ahead of it. Active and inactive are the calls of the source.

Columns and labels:
Aorta = assay: Vasorelaxant activity in potassium depolarized guinea pig aortic strip assessed as inhibition of calcium-induced contraction at 100 uM; format: functional; details: Cavia porcellus
[1] = Negative inotropic activity against potassium-induced contraction in guinea pig left atrium assessed as decrease in developed tension; format: functional, tissue-based; details: Cavia porcellus, Cardiac atrium
[2] = Negative chronotropic activity against potassium-induced contraction in guinea pig left atrium assessed as decrease atrial rate at 50 uM relative to control; format: functional, Cavia porcellus, Cardiac atrium; design: scale not given: the % may be the effect or the level left
[3] = Negative inotropic activity against potassium-induced contraction in guinea pig left atrium assessed as decrease in developed tension at 10 uM relative to control; format: functional, Cavia porcellus, Cardiac atrium; design: scale not given: the % may be the effect or the level left
[4] = Antiarrhythmic activity in sinusoidal alternating current-induced guinea pig left atrium assessed as increase in current strength at which extra beats occur measured every 30 mins; format: functional, tissue-based; details: Cavia porcellus, Cardiac atrium, 0.5 h
Outline: (§1)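 Isolated guinea pig left atria, electrically driven at 1 Hz, were exposed to sinusoidal alternating current to induce arrhythmia. The read-out was the rise in the ac-arrhythmia threshold over concentrations up to 100 μM.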

[5] = Antiarrhythmic activity in sinusoidal alternating current-induced guinea pig left atrium assessed as increase in current strength at which extra beats occur at 10 uM measured every 30 mins; format: functional, Cavia porcellus, Cardiac atrium; outline: as §1
[6] = Cardioprotective effect in Langendorff perfused guinea pig spontaneously beating […] assessed as atrioventicular conduction time at 1 uM (RVb = 50 to 55 +/- 1 to 4 ms); format: functional; details: Cavia porcellus
Outline: (§2)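 Whole guinea pig hearts were Langendorff-perfused and their ECG recorded at graded concentrations. Intervals read were PR (atrioventricular conduction time), QT (ventricular action potential duration) and QRS (intraventricular conduction time).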

[7] = Cardioprotective effect in Langendorff perfused guinea pig spontaneously beating […] assessed as intraventicular conduction time at 10 uM (RVb = 19 to 24 +/- 1 to 2 ms); format: functional; details: Cavia porcellus; outline: as §2
[8] = Cardioprotective effect in Langendorff perfused guinea pig spontaneously beating […] assessed as intraventicular conduction time at 1 uM (RVb = 19 to 24 +/- 1 to 2 ms); format: functional; details: Cavia porcellus; outline: as §2
[9] = Cardioprotective effect in Langendorff perfused guinea pig spontaneously beating […] assessed as intraventicular conduction time at 0.1 uM (RVb = 19 to 24 +/- 1 to 2 ms); format: functional; details: Cavia porcellus; outline: as §2
[10] = Cardioprotective effect in Langendorff perfused guinea pig spontaneously beating […] assessed as intraventicular conduction time at 0.01 uM (RVb = 19 to 24 +/- 1 to 2 ms); format: functional; details: Cavia porcellus; outline: as §2
[11] = Cardioprotective effect in Langendorff perfused guinea pig spontaneously beating […] assessed as intraventicular conduction time at 0.001 uM (RVb = 19 to 24 +/- 1 to 2 ms); format: functional; details: Cavia porcellus; outline: as §2
[12] = Cardioprotective effect in Langendorff perfused guinea pig spontaneously beating […] assessed as atrioventicular conduction time at 10 uM (RVb = 50 to 55 +/- 1 to 4 ms); format: functional; details: Cavia porcellus; outline: as §2
[13] = Cardioprotective effect in Langendorff perfused guinea pig spontaneously beating […] assessed as atrioventicular conduction time at 0.1 uM (RVb = 50 to 55 +/- 1 to 4 ms); format: functional; details: Cavia porcellus; outline: as §2
[14] = Cardioprotective effect in Langendorff perfused guinea pig spontaneously beating […] assessed as atrioventicular conduction time at 0.01 uM (RVb = 50 to 55 +/- 1 to 4 ms); format: functional; details: Cavia porcellus; outline: as §2
[15] = Cardioprotective effect in Langendorff perfused guinea pig spontaneously beating […] assessed as atrioventicular conduction time at 0.001 uM (RVb = 50 to 55 +/- 1 to 4 ms); format: functional; details: Cavia porcellus; outline: as §2
[16] = Negative chronotropic activity against potassium-induced contraction in guinea pig left atrium assessed as decrease atrial rate; format: functional, tissue-based; details: Cavia porcellus, Cardiac atrium
[17] = Antiarrhythmic activity in sinusoidal alternating current-induced guinea pig left atrium assessed as increase in current strength at which extra beats occur at 50 uM measured every 30 mins; format: functional, Cavia porcellus, Cardiac atrium; outline: as §1
Cavia porcellus = species on record: Cavia porcellus; assay: Agonist activity at muscarinic M2 receptor in guinea pig left atrium assessed as negative ionotropic activity in presence of 1 uM atropine; format: functional, tissue-based; details: Cardiac atrium
Outline: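 Isolated guinea-pig left atria electrically driven at 1 Hz; contractile force (inotropy) recorded. Potency values derived by probit analysis (Litchfield and Wilcoxon).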

[18] = Negative inotropic activity against potassium-induced contraction in guinea pig left atrium assessed as decrease in developed tension at 0.1 uM relative to control; format: functional, Cavia porcellus, Cardiac atrium; design: scale not given: the % may be the effect or the level left
[19] = Negative chronotropic activity against potassium-induced contraction in guinea pig left atrium assessed as decrease atrial rate at 100 uM relative to control; format: functional, Cavia porcellus, Cardiac atrium; design: scale not given: the % may be the effect or the level left
[20] = Cardioprotective effect in Langendorff perfused guinea pig spontaneously beating […] assessed as duration of ventricular action potential at 10 uM (RVb = 140 to 161 +/- 2 to 8 ms); format: functional, Cavia porcellus, Cardiac ventricle; outline: as §2
[21] = Cardioprotective effect in Langendorff perfused guinea pig spontaneously beating […] assessed as duration of ventricular action potential at 1 uM (RVb = 140 to 161 +/- 2 to 8 ms); format: functional, Cavia porcellus, Cardiac ventricle; outline: as §2
[22] = Cardioprotective effect in Langendorff perfused guinea pig spontaneously beating […] assessed as duration of ventricular action potential at 0.1 uM (RVb = 140 to 161 +/- 2 to 8 ms); format: functional, Cavia porcellus, Cardiac ventricle; outline: as §2
[23] = Cardioprotective effect in Langendorff perfused guinea pig spontaneously beating […] assessed as duration of ventricular action potential at 0.01 uM (RVb = 140 to 161 +/- 2 to 8 ms); format: functional, Cavia porcellus, Cardiac ventricle; outline: as §2
[24] = Cardioprotective effect in Langendorff perfused guinea pig spontaneously beating […] assessed as duration of ventricular action potential at 0.001 uM (RVb = 140 to 161 +/- 2 to 8 ms); format: functional, Cavia porcellus, Cardiac ventricle; outline: as §2
Heart [25] = assay: Cardioprotective effect in Langendorff perfused guinea pig spontaneously beating […] assessed as heart rat at 0.001 uM (RVb = 175 to 190 +/- 5 to 11 bpm); format: functional, Cavia porcellus
Heart [26] = assay: Cardioprotective effect in Langendorff perfused guinea pig spontaneously beating […] assessed as heart rat at 0.01 uM (RVb = 175 to 190 +/- 5 to 11 bpm); format: functional, Cavia porcellus
Heart [27] = assay: Cardioprotective effect in Langendorff perfused guinea pig spontaneously beating […] assessed as heart rat at 0.1 uM (RVb = 175 to 190 +/- 5 to 11 bpm); format: functional, Cavia porcellus
Heart [28] = assay: Cardioprotective effect in Langendorff perfused guinea pig spontaneously beating […] assessed as heart rat at 1 uM (RVb = 175 to 190 +/- 5 to 11 bpm); format: functional, Cavia porcellus
Heart [29] = assay: Cardioprotective effect in Langendorff perfused guinea pig spontaneously beating […] assessed as heart rat at 10 uM (RVb = 175 to 190 +/- 5 to 11 bpm); format: functional, Cavia porcellus

EC50 [1]: 34 nM
SMILES: Cc1cc(C)c(NCC[C@@H]2CCCN3CCCC[C@H]23)c(C)c1
inhibition at 100 µM (Aorta): 37% | Activity [2]: 44% | Activity [3]: 89% | EC50 [4]: 8150 nM | Activity [5]: 63%

SMILES: CCCCc1oc2ccccc2c1C(=O)c1cc(I)c(OCCN(CC)CC)c(I)c1
AV conduction time [6]: 56 ms | intraventricular conduction time [7]: 24 ms | intraventricular conduction time [8]: 22 ms | intraventricular conduction time [9]: 21 ms | intraventricular conduction time [10]: 20 ms | intraventricular conduction time [11]: 20 ms | AV conduction time [12]: 58 ms | AV conduction time [13]: 55 ms | AV conduction time [14]: 55 ms | AV conduction time [15]: 54 ms

EC50 [16]: 15300 nM | EC50 [1]: 31 nM
SMILES: COc1ccc2c(c1)nc(-c1ccccc1)c(=O)n2C[C@H]1CCCN2CCCC[C@@H]12
inhibition at 100 µM (Aorta): 11% | Activity [3]: 85% | Activity [17]: 30%

SMILES: CN1[C@@H]2CC[C@H]1C[C@@H](OC(=O)C(CO)c1ccccc1)C2 (stereo partly specified)
inhibition (Cavia porcellus): inactive

EC50 [1]: 10 nM
SMILES: Cc1cc(C)c(NC(=O)C[C@@H]2CCCN3CCCC[C@H]23)c(C)c1
inhibition at 100 µM (Aorta): 2% | Activity [17]: 49% | Activity [18]: 54%

SMILES: Cc1cccc(C)c1OC[C@@H]1CCCN2CCCC[C@H]12
inhibition at 100 µM (Aorta): 26%

EC50 [1]: 100 nM
SMILES: O=C(C[C@@H]1CCCN2CCCC[C@H]12)Nc1c(Cl)cccc1Cl
inhibition at 100 µM (Aorta): 6% | Activity [2]: 15% | Activity [17]: 32%

SMILES: CCN(CC)CCNC(=O)c1ccc(N)cc1 [PROCAINAMIDE]
inhibition at 100 µM (Aorta): 2%

SMILES: Cc1cccc(C)c1NC(=O)CSC[C@@H]1CCCN2CCCC[C@H]12 [LUPINYLTHIOACETYLANILIDE]
Activity [19]: 30% | EC50 [4]: 590 nM | Activity [17]: 67% | Activity [20]: 168 ms | Activity [21]: 164 ms | AV conduction time [6]: 55 ms | Activity [18]: 48% | Activity [22]: 157 ms | Activity [23]: 155 ms | Activity [24]: 150 ms | intraventricular conduction time [7]: 23 ms | intraventricular conduction time [8]: 24 ms | intraventricular conduction time [9]: 24 ms | intraventricular conduction time [10]: 22 ms | intraventricular conduction time [11]: 22 ms | AV conduction time [12]: 60 ms | AV conduction time [13]: 53 ms | AV conduction time [14]: 51 ms | AV conduction time [15]: 52 ms | Activity (Heart [25]): 181 bpm | Activity (Heart [26]): 175 bpm | Activity (Heart [27]): 171 bpm | Activity (Heart [28]): 166 bpm | Activity (Heart [29]): 156 bpm
